Data set [1] deals with MB49-Luc orthotopic bladder cancer. The note with it: mouse, in vivo.
The next data set deals with CD206 (Homo sapiens, UniProt P22897). The note with it: read-out: Kd of mannose; cited from earlier work.
In another data set the test system is EJ xenograft tumor. The experiment in a line: Antitumor efficiency in EJ xenograft mice. Type of data set: in vivo, mouse. The note with it: 18 days; intravenous; PepCXCR4 and bsGP 500 μM, plerixafor 100 μM, 100 μl. In outline: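 BALB/c nude mice (6 to 8 weeks, 16 to 18 g) received 5 × 10⁶ EJ cells in 100 µl s.c. in the right flank. Mice were randomised into groups of n = 6. Saline, test compound (500 µM, 100 µl) or plerixafor (100 µM, 100 µl) was given i.v. by tail vein once a day for five doses. Tumor volume was measured by calipers and body weight recorded every other day.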

Data set [2] deals with CXCR4 (breast and pancreatic cancer). The note with it: cited from earlier work.
The next data set has as its system EJ cells. The experiment in a line: Cell viability. Type of data set: cell-based, human. The note with it: 50 μM, 24 hours, CCK-8; n = 3. A digest of the protocol:
(§1)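 Cells were seeded at 5 × 10⁴ per well in RPMI 1640 and cultured overnight at 37°C, 5% CO₂. Test compound was added at 10, 20, 50, 100, 200 or 500 µM for 24 h, then CCK-8 for 2 h at 37°C. Absorbance was read at 450 nm against a 690 nm reference. Viability = (A_s − A_b)/(A_c − A_b) × 100% versus saline-treated wells. Run in triplicate.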

A further data set relates to RAW264.7 cells. Nature of the data set: Cell viability. Type of data set: cell-based. The note with it: 50 μM, 24 hours, CCK-8; n = 3. In outline: as §1
Data set [3] concerns pErk and pAkt (CXCR4 downstream) in EJ cells. The experiment in a line: Western blot of Erk and Akt phosphorylation in EJ cells. The note with it: 50 μM, 24 hours. Type of data set: cell-based, human. A digest of the protocol: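 EJ cells were lysed in buffer with protease inhibitor and centrifuged 15 min; protein was measured by BCA. 30 µg protein was run on SDS-PAGE and transferred to PVDF. Membranes were blocked 1 to 2 h at room temperature in 5% nonfat milk, 0.1% Tween 20, 10 mM TBS. Primary antibody was applied overnight at 4°C, then secondary for 1 to 2 h at room temperature. Detection was by chemiluminescence.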
Background: In western blotting, separated proteins are transferred to a membrane and probed.

Another data set concerns orthotopic bladder tumor. In kind it is in vivo, mouse. The note with it: 500 μM, 100 μl, intravesical instillation. In outline: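 Once bladder tumor growth was confirmed, test compound (500 µM, 100 µl) was instilled intravesically and kept in the bladder for 60 min. Whole-body fluorescence was scanned with IVIS at 1, 4, 8, 12, 24, 48 and 72 h. The bladder was exteriorised and imaged ex vivo at 1 h after infusion.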

In data set [4] the test system is CD86^+ and CD206^+ TAMs, CD4^+ and CD8^+ T cells. Nature of the data set: Multiplex immunofluorescence of whole tumor slices. The note with it: MB49-Luc, C57BL/6, 500 μM, 100 μl, every other day, five times. Type of data set: in vivo, mouse.

Sequence of CD206 (P22897 19-1456, species assumed): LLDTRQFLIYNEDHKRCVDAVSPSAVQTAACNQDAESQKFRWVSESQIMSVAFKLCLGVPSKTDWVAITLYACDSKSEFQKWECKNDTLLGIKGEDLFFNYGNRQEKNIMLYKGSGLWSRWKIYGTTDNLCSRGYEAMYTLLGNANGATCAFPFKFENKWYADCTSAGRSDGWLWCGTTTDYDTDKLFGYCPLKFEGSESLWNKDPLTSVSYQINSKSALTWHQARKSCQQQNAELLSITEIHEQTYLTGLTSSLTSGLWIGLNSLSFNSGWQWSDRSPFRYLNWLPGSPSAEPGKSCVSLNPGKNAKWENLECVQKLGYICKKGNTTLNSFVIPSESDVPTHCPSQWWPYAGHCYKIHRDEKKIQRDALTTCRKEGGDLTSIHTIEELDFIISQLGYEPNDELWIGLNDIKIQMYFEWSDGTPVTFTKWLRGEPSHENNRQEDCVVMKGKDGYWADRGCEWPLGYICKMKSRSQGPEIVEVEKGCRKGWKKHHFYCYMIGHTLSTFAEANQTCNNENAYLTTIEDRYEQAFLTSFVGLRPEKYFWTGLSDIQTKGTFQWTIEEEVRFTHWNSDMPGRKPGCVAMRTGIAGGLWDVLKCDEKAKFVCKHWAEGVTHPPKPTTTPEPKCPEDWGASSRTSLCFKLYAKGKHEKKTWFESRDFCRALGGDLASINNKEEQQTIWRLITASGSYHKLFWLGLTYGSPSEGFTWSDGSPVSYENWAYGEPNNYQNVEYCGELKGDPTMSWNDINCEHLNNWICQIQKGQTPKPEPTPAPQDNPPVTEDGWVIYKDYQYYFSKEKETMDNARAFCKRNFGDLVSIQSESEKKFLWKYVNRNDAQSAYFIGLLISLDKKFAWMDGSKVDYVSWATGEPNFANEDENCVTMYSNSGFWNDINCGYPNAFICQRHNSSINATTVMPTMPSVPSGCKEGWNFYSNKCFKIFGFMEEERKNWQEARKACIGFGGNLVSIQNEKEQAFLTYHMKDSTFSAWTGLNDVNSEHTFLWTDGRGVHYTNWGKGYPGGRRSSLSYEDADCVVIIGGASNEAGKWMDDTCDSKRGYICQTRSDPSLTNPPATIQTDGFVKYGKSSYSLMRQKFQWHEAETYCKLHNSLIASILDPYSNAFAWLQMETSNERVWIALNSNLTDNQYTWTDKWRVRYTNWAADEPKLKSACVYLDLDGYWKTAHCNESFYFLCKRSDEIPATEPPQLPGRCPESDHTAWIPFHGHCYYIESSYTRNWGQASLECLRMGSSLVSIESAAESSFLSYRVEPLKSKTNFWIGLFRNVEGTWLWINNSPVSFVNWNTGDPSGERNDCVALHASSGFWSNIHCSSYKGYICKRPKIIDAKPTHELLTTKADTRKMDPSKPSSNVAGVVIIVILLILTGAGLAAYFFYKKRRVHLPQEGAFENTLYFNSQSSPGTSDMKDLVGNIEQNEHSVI

Consider `C[C@H]1c2cccc(O)c2C(=O)C2=C(O)[C@]3(O)C(=O)C(C(N)=O)=C(O)[C@@H](N(C)C)[C@@H]3[C@@H](O)[C@@H]21` [Dox, doxycycline], for which, in data set [1], the recurrence rate worked out at 89% and the “survival rate at 60 days” value was 11%.
As usually defined, the Kd is the free concentration of one partner at which half of the binding sites on the other are occupied at equilibrium, for simple one-to-one binding. Turning to `OC[C@H]1OC(O)[C@@H](O)[C@@H](O)[C@@H]1O` (some centres unmarked) [mannose], the equilibrium dissociation constant (Kd) on CD206 is around 1000 µM.
For the compound `c1cc(CN2CCCNCCNCCCNCC2)ccc1CN1CCCNCCNCCCNCC1` [plerixafor], the “tumor growth inhibition rate, EJ xenograft” value with EJ xenograft tumor was 32%. Further, in data set [1], the recurrence rate is listed as 100% and the “survival rate at 60 days” value is 0%. Besides, in data set [2], the “effect on tumor apoptosis, metastasis and intratumoral Tregs” value was “substantially promote tumor apoptosis, reduce tumor metastasis, and selectively decrease intratumoral Tregs”.
In the case of LGASWHRPDK [PepCXCR4], in the data set on EJ cells, the “effect on viability of EJ cells” value was “no substantial impact”. Moreover, the “effect on viability of RAW264.7 cells” value in the data set with RAW264.7 cells was “no substantial impact”. Besides, in data set [3], the “phosphorylation of Erk and Akt” value is “did not substantially alter”. The “tumor growth inhibition rate, EJ xenograft” value in the data set on EJ xenograft tumor was found to be 19%. Besides, the “fluorescence signal at the tumor site” value with orthotopic bladder tumor is given as “evident fluorescence signals”. Besides, the “CD4^+ T cells in whole tumor slice” value in data set [4] (saline 1.74%) was 2.37%. For the same compound, the “tumor-infiltrating CD8^+ T cells in whole tumor slice” value in data set [4] (saline 3.43%) is on record as 4.04%.

The values above are taken from paper PMC9977173 (Science Advances, 2023).
